Results from ChEMBL document CHEMBL1926614, “Substituted thiazoles V. synthesis and antitumor activity of novel thiazolo[2,3-b]quinazoline and pyrido[4,3-d]thiazolo[3,2-a]pyrimidine analogues” (2012).

What was measured:
Format in all cases: functional
UACC-257 = test: Growth inhibition of human UACC257 cells at 10 uM after 48 hrs by coulter counting; details: UACC-257, 48 h, read-out: GI
Method in brief: (§1)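 Single-dose screen in the NCI 60 human tumor cell line panel (nine subpanels). Compounds dissolved in DMSO and diluted in phosphate buffered saline, keeping final DMSO below 1%. Added in duplicate wells to cells at 6 × 10⁴ cells/ml. Controls held PBS and DMSO at matching dilutions. Incubated at 37 °C, humidified, 5% CO₂. Reported as percent growth of treated cells.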

UACC-62 = test: Growth inhibition of human UACC62 cells at 10 uM after 48 hrs by coulter counting; details: UACC-62, 48 h, read-out: GI; method in brief: as §1
SF-539 = test: Growth inhibition of human SF539 cells at 10 uM after 48 hrs by coulter counting; details: SF-539, 48 h, read-out: GI
Method in brief: (§2)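 Single-dose primary screen across the full NCI 60-cell-line panel. Stocks were made in DMSO and diluted in PBS to a final DMSO below 1%. Cultures at 6 × 10⁴ cells/ml were run in duplicate wells alongside PBS/DMSO vehicle controls at 37 °C in humidified 5% CO₂. Data were expressed as percent growth of treated cells.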

CCRF-CEM = test: Growth inhibition of human CCRF-CEM cells at 10 uM after 48 hrs by coulter counting; details: read-out: GI; method in brief: as §2
HL-60(TB) = test: Growth inhibition of human HL-60(TB) cells at 10 uM after 48 hrs by coulter counting; details: HL-60, 48 h, read-out: GI
Method in brief: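 Test compound was dissolved in DMSO and diluted in phosphate-buffered saline to a final DMSO level below 1%. Dilutions were plated in duplicate with cell culture at 6 × 10⁴ cells/ml. Vehicle controls held PBS and DMSO at matching dilutions. Incubation was at 37 °C, humidified, under 5% CO₂. Data were reported as percent growth of treated cells.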

K562 = test: Growth inhibition of human K562 cells at 10 uM after 48 hrs by coulter counting; details: K562, 48 h, read-out: GI; method in brief: as §2
MOLT-4 = test: Growth inhibition of human MOLT4 cells at 10 uM after 48 hrs by coulter counting; details: MOLT-4, 48 h, read-out: GI; method in brief: as §2
RPMI-8226 = test: Growth inhibition of human RPMI8226 cells at 10 uM after 48 hrs by coulter counting; details: RPMI-8226, 48 h, read-out: GI; method in brief: as §2
A549 = test: Growth inhibition of human A549 cells at 10 uM after 48 hrs by coulter counting; details: A549, 48 h, read-out: GI; method in brief: as §2
EKVX = test: Growth inhibition of human EKVX cells at 10 uM after 48 hrs by coulter counting; details: read-out: GI; method in brief: as §2
HOP-62 = test: Growth inhibition of human HOP62 cells at 10 uM after 48 hrs by coulter counting; details: HOP-62, 48 h, read-out: GI; method in brief: as §2
NCI-H226 = test: Growth inhibition of human NCI-H226 cells at 10 uM after 48 hrs by coulter counting; details: NCI-H226, 48 h, read-out: GI; method in brief: as §2
NCI-H23 = test: Growth inhibition of human NCI-H23 cells at 10 uM after 48 hrs by coulter counting; details: NCI-H23, 48 h, read-out: GI; method in brief: as §2
[1] = Growth inhibition of human NCI-322M cells at 10 uM after 48 hrs by coulter counting; details: read-out: GI; method in brief: as §2
NCI-H460 = test: Growth inhibition of human NCI-H460 cells at 10 uM after 48 hrs by coulter counting; details: NCI-H460, 48 h, read-out: GI; method in brief: as §2
NCI-H522 = test: Growth inhibition of human NCI-H522 cells at 10 uM after 48 hrs by coulter counting; details: NCI-H522, 48 h, read-out: GI; method in brief: as §2
HCT-116 = test: Growth inhibition of human HCT116 cells at 10 uM after 48 hrs by coulter counting; details: HCT-116, 48 h, read-out: GI; method in brief: as §2
HCC 2998 = test: Growth inhibition of human HCC2998 cells at 10 uM after 48 hrs by coulter counting; details: HCC 2998, 48 h, read-out: GI; method in brief: as §2
HT-29 = test: Growth inhibition of human HT-29 cells at 10 uM after 48 hrs by coulter counting; details: HT-29, 48 h, read-out: GI; method in brief: as §2
KM12 = test: Growth inhibition of human KM12 cells at 10 uM after 48 hrs by coulter counting; details: KM12, 48 h, read-out: GI; method in brief: as §2
SF-268 = test: Growth inhibition of human SF268 cells at 10 uM after 48 hrs by coulter counting; details: SF-268, 48 h, read-out: GI; method in brief: as §2
SF-295 = test: Growth inhibition of human SF295 cells at 10 uM after 48 hrs by coulter counting; details: SF-295, 48 h, read-out: GI; method in brief: as §2
SNB-19 = test: Growth inhibition of human SNB19 cells at 10 uM after 48 hrs by coulter counting; details: SNB-19, 48 h, read-out: GI; method in brief: as §2
SNB-75 = test: Growth inhibition of human SNB75 cells at 10 uM after 48 hrs by coulter counting; details: SNB-75, 48 h, read-out: GI; method in brief: as §2
U-251 = test: Growth inhibition of human U251 cells at 10 uM after 48 hrs by coulter counting; details: U-251, 48 h, read-out: GI; method in brief: as §1
LOX IMVI = test: Growth inhibition of human LOXIMVI cells at 10 uM after 48 hrs by coulter counting; details: read-out: GI; method in brief: as §2
M14 = test: Growth inhibition of human M14 cells at 10 uM after 48 hrs by coulter counting; details: M14, 48 h, read-out: GI; method in brief: as §2
MDA-MB-435 = test: Growth inhibition of human MDA-MB-435 cells at 10 uM after 48 hrs by coulter counting; details: MDA-MB-435, 48 h, read-out: GI; method in brief: as §2
SK-MEL-2 = test: Growth inhibition of human SK-MEL-2 cells at 10 uM after 48 hrs by coulter counting; details: SK-MEL-2, 48 h, read-out: GI; method in brief: as §2
SK-MEL-28 = test: Growth inhibition of human SK-MEL-28 cells at 10 uM after 48 hrs by coulter counting; details: SK-MEL-28, 48 h, read-out: GI; method in brief: as §2
SK-MEL-5 = test: Growth inhibition of human SK-MEL-5 cells at 10 uM after 48 hrs by coulter counting; details: SK-MEL-5, 48 h, read-out: GI; method in brief: as §2
IGROV-1 = test: Growth inhibition of human IGROV1 cells at 10 uM after 48 hrs by coulter counting; details: IGROV-1, 48 h, read-out: GI; method in brief: as §2
OVCAR-4 = test: Growth inhibition of human OVCAR4 cells at 10 uM after 48 hrs by coulter counting; details: OVCAR-4, 48 h, read-out: GI; method in brief: as §2
NCI/ADR-RES = test: Growth inhibition of human NCI/ADR-RES cells at 10 uM after 48 hrs by coulter counting; details: read-out: GI; method in brief: as §2
A498 = test: Growth inhibition of human A498 cells at 10 uM after 48 hrs by coulter counting; details: A498, 48 h, read-out: GI; method in brief: as §2
ACHN = test: Growth inhibition of human ACHN cells at 10 uM after 48 hrs by coulter counting; details: read-out: GI; method in brief: as §2
CAKI-1 = test: Growth inhibition of human Caki1 cells at 10 uM after 48 hrs by coulter counting; details: CAKI-1, 48 h, read-out: GI; method in brief: as §2
UO-31 = test: Growth inhibition of human UO31 cells at 10 uM after 48 hrs by coulter counting; details: UO-31, 48 h, read-out: GI; method in brief: as §1
DU-145 = test: Growth inhibition of human DU145 cells at 10 uM after 48 hrs by coulter counting; details: DU-145, 48 h, read-out: GI; method in brief: as §2
MCF7 = test: Growth inhibition of human MCF7 cells at 10 uM after 48 hrs by coulter counting; details: MCF7, 48 h, read-out: GI; method in brief: as §2
BT-549 = test: Growth inhibition of human BT549 cells at 10 uM after 48 hrs by coulter counting; details: BT-549, 48 h, read-out: GI; method in brief: as §2
T47D = test: Growth inhibition of human T47D cells at 10 uM after 48 hrs by coulter counting; details: read-out: GI; method in brief: as §1

Measured: inhibition of growth at 10 µM

C1=CN2C(=NC3=C(CCC/C3=C\c3cccs3)C2c2cccs2)S1 (centres undefined)
28.7%: UO-31
10.4%: SNB-75
13%: LOX IMVI
> 10%: all other assays above

COc1ccc(/C=C2\CCCC3=C2N=C2SC=C(C)N2C3c2ccc(OC)cc2)cc1 (centres undefined)
23.3%: UO-31
13.5%: RPMI-8226
12.5%: CAKI-1
36%: A498
> 10%: all other assays above
